Measurements reported in ChEMBL document CHEMBL4706590, “Design and characterization of cereblon-mediated androgen receptor proteolysis-targeting chimeras” (Eur J Med Chem, 2020).
Activity calls are given as the source filed them. No cut-off for these calls is given here.

Experiments:
[1] = AUCt in ICR mouse at 5 mg/kg, iv by LC-MS/MS analysis; format: ADME, organism-based; design: dose 5 mg/kg; settings: in vivo
How it was run: (§1)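 Male ICR mice, 7 weeks old. Single dose of 5 mg/kg IV or IP in 5% DMSO, 52% PEG400, 3% Tween 80 in water, or 30 mg/kg PO in 20% PEG400 and 3% Tween 80 in water. Retro-orbital blood sampled over time. Plasma protein-precipitated with acetonitrile (1:10) and analysed by LC-MS/MS. Parameters from noncompartmental analysis of mean data, n = 3.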

[2] = Tmax in ICR mouse at 30 mg/kg, po by LC-MS/MS analysis; format: ADME, organism-based; settings: in vivo; how it was run: as §1
VCaP [3] = test: Antiproliferative activity against human VCaP cells assessed as reduction in cell viability after 6 days by CellTiter-Glo assay; format: functional; settings: 144 h, time 6 day
How it was run: (§2)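 LNCaP seeded at 1.5 × 10³ and VCaP at 4 × 10³ cells per well in 96-well plates. Cells grown in IMDM with 10% FBS and antibiotic-antimycotic at 37 °C, 5% CO2, with DMSO as vehicle. IC50 from nonlinear regression of log(inhibitor) versus response.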

[4] = target: T1, Protein cereblon/Androgen receptor (Homo sapiens, UniProt P10275+Q96SW2); test: Protac activity at CRBN/AR in human LNCaP cells assessed as AR degradation at 1 uM by Western blotting analysis relative to control; format: cell-based
How it was run: (§3)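 LNCaP (IMDM) or 22RV1 (RPMI 1640) cells with 10% FBS at 37 °C, 5% CO2, treated with DMSO vehicle as control. Cells lysed in RIPA buffer (50 mM Tris-HCl pH 7.5, 150 mM NaCl, 1% Triton X-100, 0.1% SDS, 0.5% deoxycholate, protease inhibitors). Protein quantified by Bradford assay. Immunoblotted for AR with tubulin as loading control, HRP chemiluminescence detection.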
Target sequence in this assay (P10275 whole entry, looked up): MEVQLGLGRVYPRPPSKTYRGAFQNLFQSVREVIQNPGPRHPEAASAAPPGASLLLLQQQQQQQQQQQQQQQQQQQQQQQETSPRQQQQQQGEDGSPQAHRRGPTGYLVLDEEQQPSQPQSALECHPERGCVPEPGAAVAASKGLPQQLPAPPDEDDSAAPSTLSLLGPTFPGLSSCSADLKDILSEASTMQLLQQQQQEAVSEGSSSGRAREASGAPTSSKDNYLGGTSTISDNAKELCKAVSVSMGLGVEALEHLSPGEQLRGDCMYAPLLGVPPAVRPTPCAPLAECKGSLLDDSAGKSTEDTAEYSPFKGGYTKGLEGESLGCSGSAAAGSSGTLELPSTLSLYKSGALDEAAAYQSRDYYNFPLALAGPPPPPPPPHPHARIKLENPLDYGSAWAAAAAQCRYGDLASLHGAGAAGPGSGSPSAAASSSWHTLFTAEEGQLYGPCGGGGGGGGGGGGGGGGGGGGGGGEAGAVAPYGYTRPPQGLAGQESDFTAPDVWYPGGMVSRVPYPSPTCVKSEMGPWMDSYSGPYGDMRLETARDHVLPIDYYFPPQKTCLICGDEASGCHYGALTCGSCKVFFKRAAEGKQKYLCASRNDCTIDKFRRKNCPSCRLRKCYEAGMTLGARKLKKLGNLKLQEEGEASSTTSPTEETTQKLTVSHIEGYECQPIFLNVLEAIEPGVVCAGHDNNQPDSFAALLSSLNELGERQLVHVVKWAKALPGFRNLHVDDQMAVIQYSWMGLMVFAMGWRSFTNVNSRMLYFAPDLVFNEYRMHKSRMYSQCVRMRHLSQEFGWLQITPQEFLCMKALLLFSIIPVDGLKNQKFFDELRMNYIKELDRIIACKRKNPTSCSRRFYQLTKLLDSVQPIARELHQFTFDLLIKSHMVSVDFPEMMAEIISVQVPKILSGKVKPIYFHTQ
Target sequence in this assay (Q96SW2 whole entry, looked up): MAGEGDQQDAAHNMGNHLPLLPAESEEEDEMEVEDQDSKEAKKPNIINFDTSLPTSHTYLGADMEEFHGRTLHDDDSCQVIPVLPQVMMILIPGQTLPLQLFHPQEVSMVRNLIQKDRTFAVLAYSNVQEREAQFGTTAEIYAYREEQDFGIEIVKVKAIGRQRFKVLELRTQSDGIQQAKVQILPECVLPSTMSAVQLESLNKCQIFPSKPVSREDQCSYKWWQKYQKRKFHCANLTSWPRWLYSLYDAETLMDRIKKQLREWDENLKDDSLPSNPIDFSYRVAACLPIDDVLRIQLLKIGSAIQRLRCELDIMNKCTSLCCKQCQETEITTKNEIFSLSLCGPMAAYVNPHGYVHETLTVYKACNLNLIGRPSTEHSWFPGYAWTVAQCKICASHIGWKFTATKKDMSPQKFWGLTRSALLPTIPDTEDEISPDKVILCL

[5] = AUCt in ICR mouse at 30 mg/kg, po by LC-MS/MS analysis; format: ADME, organism-based; design: dose 30 mg/kg; settings: in vivo; for AUC(0-t): ICR; how it was run: as §1
[6] = AUCt in ICR mouse at 5 mg/kg, ip by LC-MS/MS analysis; format: ADME, organism-based; design: dose 5 mg/kg; settings: in vivo; how it was run: as §1
[7] = Cmax in ICR mouse at 5 mg/kg, ip by LC-MS/MS analysis; format: ADME, organism-based; design: route intraperitoneal, dose 5 mg/kg; settings: in vivo; how it was run: as §1
[8] = Cmax in ICR mouse at 30 mg/kg, po by LC-MS/MS analysis; format: ADME, organism-based; design: route oral, dose 30 mg/kg; settings: in vivo; how it was run: as §1
[9] = Tmax in ICR mouse at 5 mg/kg, ip by LC-MS/MS analysis; format: ADME, organism-based; settings: in vivo; how it was run: as §1
LNCaP = test: Antiproliferative activity against human LNCaP cells assessed as reduction in cell viability after 6 days by CellTiter-Glo assay; format: functional; settings: 144 h, time 6 day; how it was run: as §2
[10] = target: T1, Protein cereblon/Androgen receptor; test: Protac activity at CRBN/AR in human LNCaP cells assessed as AR degradation at 0.1 uM by western blotting analysis relative to control; format: cell-based; how it was run: as §3
Target sequence in this assay (P10275 whole entry, looked up): as the sequence (P10275 whole entry, looked up) above
Target sequence in this assay (Q96SW2 whole entry, looked up): as the sequence (Q96SW2 whole entry, looked up) above

[11] = target: T1, Protein cereblon/Androgen receptor; test: Protac activity at CRBN/AR in human LNCaP cells assessed as AR degradation at 10 uM by Western blotting analysis relative to control; format: cell-based; how it was run: as §3
Target sequence in this assay (P10275 whole entry, looked up): as the sequence (P10275 whole entry, looked up) above
Target sequence in this assay (Q96SW2 whole entry, looked up): as the sequence (Q96SW2 whole entry, looked up) above

[12] = Metabolic stability in mouse liver microsomes assessed as compound remaining at 1 uM after 30 mins in presence of NADPH-regenerating system; format: ADME, Microsome; settings: read-out: Stabilty
How it was run: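 Mouse liver microsomes at 0.5 mg protein/mL in 100 mM PBS, pH 7.4. Reaction started with NADPH-regenerating solution (1.3 mM NADP+, 3.3 mM glucose-6-phosphate, 0.4 U/mL G6PDH, 3.3 mM MgCl2). Incubated 30 min at 37 °C, stopped with ice-cold acetonitrile, centrifuged. Percent remaining reported as mean ± SD, n = 3.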

[13] = Half life in ICR mouse at 5 mg/kg, iv by LC-MS/MS analysis; format: ADME, organism-based; settings: in vivo; how it was run: as §1
[14] = Half life in ICR mouse at 30 mg/kg, po by LC-MS/MS analysis; format: ADME, organism-based; settings: in vivo; for t1/2: 30 mg/kg; how it was run: as §1
[15] = Half life in ICR mouse at 5 mg/kg, ip by LC-MS/MS analysis; format: ADME, organism-based; settings: in vivo; how it was run: as §1
[16] = target: T1, Protein cereblon/Androgen receptor; test: Protac activity at CRBN/AR in human 22RV1 cells assessed as maximum degradation of AR at 1 uM by Western blotting analysis relative to control; format: cell-based; how it was run: as §3
Target sequence in this assay (P10275 whole entry, looked up): as the sequence (P10275 whole entry, looked up) above
Target sequence in this assay (Q96SW2 whole entry, looked up): as the sequence (Q96SW2 whole entry, looked up) above

[17] = target: T1, Protein cereblon/Androgen receptor; test: Protac activity at CRBN/AR in human LNCaP cells assessed as AR degradation at 1 uM after 4 hrs by Western blotting analysis relative to control; format: cell-based; how it was run: as §3
Target sequence in this assay (P10275 whole entry, looked up): as the sequence (P10275 whole entry, looked up) above
Target sequence in this assay (Q96SW2 whole entry, looked up): as the sequence (Q96SW2 whole entry, looked up) above

[18] = target: T1, Protein cereblon/Androgen receptor; test: Protac activity at CRBN/AR in human LNCaP cells assessed as AR degradation at 1 uM pretreated with protease inhibitor bortezomib by Western blotting analysis; format: cell-based; how it was run: as §3
Target sequence in this assay (P10275 whole entry, looked up): as the sequence (P10275 whole entry, looked up) above
Target sequence in this assay (Q96SW2 whole entry, looked up): as the sequence (Q96SW2 whole entry, looked up) above

[19] = target: T1, Protein cereblon/Androgen receptor; test: Protac activity at CRBN/AR in human LNCaP cells assessed as maximum degradation of AR by Western blotting analysis relative to control; format: cell-based; settings: time 24.0 hrs; how it was run: as §3
[20] = target: T1, Protein cereblon/Androgen receptor; test: Protac activity at CRBN/AR in human LNCaP cells assessed as AR degradation at 1 uM pretreated with neddylation inhibitor MLN4924 by Western blotting analysis; format: cell-based; how it was run: as §3
[21] = target: T1, Protein cereblon/Androgen receptor; test: Protac activity at CRBN/AR in human 22RV1 cells assessed as maximum degradation of AR-V7 splice variant at 10 uM by Western blotting analysis relative to control; format: cell-based; how it was run: as §3
[22] = Toxicity in SCID mouse xenografted with human VCaP cells assessed as loss of body weight at 30 mg/kg, ip administered once daily for 10 days and measured every 1 to 3 days post treatment; format: organism-based; settings: in vivo, 240 h, time 10 day
How it was run: (§4)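 Male SCID mice (C.B-17/IcrCrj-scid) implanted subcutaneously in the right flank with 1.5×10⁷ VCaP cells mixed 1:1 with Matrigel. At about 130 mm³, mice dosed IP once daily for 10 days, vehicle 20% PEG400 + 3% Tween 80 in PBS. Tumours measured by caliper, volume = length × width² × 0.5. Body weight tracked alongside; Mann-Whitney U test, α = 0.01.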

VCaP [23] = test: Antitumor activity against human VCaP cells xenografted in SCID mouse assessed as reduction in tumor growth at 30 mg/kg, ip administered once daily for 10 days and measured every 1 to 3 days post treatment by caliper method; format: functional, organism-based; settings: time 10.0 day; how it was run: as §4
[24] = target: T1, Protein cereblon/Androgen receptor; test: Protac activity at CRBN/AR in human LNCaP cells assessed as AR degradation after 24 hrs by Western blotting analysis; format: cell-based; how it was run: as §3
Target sequence in this assay (P10275 whole entry): as the sequence (P10275 whole entry, looked up) above
Target sequence in this assay (Q96SW2 whole entry): as the sequence (Q96SW2 whole entry, looked up) above

[25] = target: T1, Protein cereblon/Androgen receptor; test: Protac activity at CRBN/AR in human LNCaP cells assessed as AR degradation at 0.1 to 10 uM Western blotting analysis relative to control; format: cell-based; settings: dose 0.1-10 µM; how it was run: as §3

SMILES	AUC(0-t) [1] [ng·h/mL]	CC50 (VCaP [3]) [µM]	Activity [4] [%]	AUCt [6] [ng·h/mL]	Cmax [7] [ng/mL]	Tmax [9] [h]	CC50 (LNCaP) [µM]	Activity [10] [%]	Activity [11] [%]	remaining at 0.5 h, 1 µM [12] [%]	half-life [13] [h]	t1/2 [15] [h]	other results
CC1(C)[C@H](NC(=O)c2ccc(N3CCN(CCOC4CCN(c5ccc6nnn(C7CCC(=O)NC7=O)c(=O)c6c5)CC4)CC3)cc2)C(C)(C)[C@H]1Oc1ccc(C#N)c(Cl)c1 (stereo not given in full)	14300	0.022	89	10700	1780	2	0.523	86	87	86.8	4.68	4.51	Tmax ([2]; ICR, read-out: Tmax): 2 h; AUC(0-t) [5]: 2840 ng·h/mL; Cmax ([8]; ICR, read-out: Cmax): 280 ng/mL; half-life ([14]; ICR): 5.58 h
CC1(C)[C@H](NC(=O)c2ccc(N3CCN(C4CC5(CCN(C(=O)C6CCN(c7ccc8nnn(C9CCC(=O)NC9=O)c(=O)c8c7)CC6)CC5)C4)CC3)cc2)C(C)(C)[C@H]1Oc1ccc(C#N)c(Cl)c1 (stereo not given in full)	20700	0.044	93	1720	2780	0.03	0.098	85	95	96	8.28	4.41	Tmax ([2]; ICR, read-out: Tmax): 4 h; Activity [16]: 85%; Activity [17]: 80%; AUC(0-t) [5]: 530 ng·h/mL; Cmax ([8]; ICR, read-out: Cmax): 110 ng/mL; Activity [18]: inactive; Activity [19]: 93%; Activity [20]: inactive; Activity [21]: 34%; Activity [22]: Non-Toxic; Activity (VCaP [23]): Active; DC50 [24]: 0.0125 µM
CC1(C)[C@H](NC(=O)c2ccc(N3CCN(CCOC4CCN(C(=O)C5CN(c6ccc7nnn(C8CCC(=O)NC8=O)c(=O)c7c6)C5)CC4)CC3)cc2)C(C)(C)[C@H]1Oc1ccc(C#N)c(Cl)c1 (stereo not given in full)	4490	0.057	86	7490	2010	1.67	0.762	82	90	92.6	4.35	4.24	Tmax ([2]; 30 mg/kg): 0.7 h; AUCt [5]: 150 ng·h/mL; Cmax [8]: 20 ng/mL; t1/2 [14]: 19.7 h
CC1(C)[C@H](NC(=O)c2ccc(N3CCN(CC4CCN(C(=O)C5CN(c6ccc7nnn(C8CCC(=O)NC8=O)c(=O)c7c6)C5)CC4)CC3)cc2)C(C)(C)[C@H]1Oc1ccc(C#N)c(Cl)c1 (stereo not given in full)	24100	0.038	96	24200	5540	2	0.089	96	83	92.8	4.48	4.82	Tmax ([2]; 30 mg/kg): 0.67 h; AUCt [5]: 440 ng·h/mL; Cmax [8]: 50 ng/mL; t1/2 [14]: 26.7 h
CC1(C)[C@H](NC(=O)c2ccc(N3CCN(C4CC5(CCN(C(=O)CNc6ccc7nnn(C8CCC(=O)NC8=O)c(=O)c7c6)CC5)C4)CC3)cc2)C(C)(C)[C@H]1Oc1ccc(C#N)c(Cl)c1 (stereo not given in full)	–	0.054	77	–	–	–	0.208	61	39	85.5	–	–	–
CC1(C)[C@H](NC(=O)c2ccc(N3CCN(C4CC5(CCN(C(=O)COc6ccc7nnn(C8CCC(=O)NC8=O)c(=O)c7c6)CC5)C4)CC3)cc2)C(C)(C)[C@H]1Oc1ccc(C#N)c(Cl)c1 (stereo not given in full)	–	0.076	77	–	–	–	0.196	60	79	62.8	–	–	–
CN1C(=O)CCC(n2nnc3ccc(N4CCC(C(=O)N5CCC6(CC5)CC(N5CCN(c7ccc(C(=O)N[C@H]8C(C)(C)[C@H](Oc9ccc(C#N)c(Cl)c9)C8(C)C)cc7)CC5)C6)CC4)cc3c2=O)C1=O (stereo not given in full)	–	–	–	–	–	–	–	–	–	–	–	–	Activity [25]: inactive
